From the EternaBench riboswitch data

System: MS2 coat protein
Assay: apparent Kd, MS2 coat protein; higher = weaker binding; RNA-MaP array; FMN 200 µM where present
In short: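 Designs were transcribed by stalled E. coli RNA polymerase on Illumina sequencing-chip clusters. They were titrated with SNAP-549-labelled MS2 coat protein from 0.7 or 1.5 nM, doubling to 3 µM, without and then with constant ligand. Buffer: 100 mM Tris-HCl pH 7.5, 80 mM KCl, 4 mM MgCl2, BSA, DTT, yeast tRNA, Tween-20. Green signal was normalised to red-channel RNA signal and control-cluster median Fmax. Apparent Kd is the median of filtered per-cluster binding-curve fits.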

[1] = designed as: OFF switch for flavin mononucleotide, no ligand
[2] = ligand present: flavin mononucleotide, designed as: OFF switch for flavin mononucleotide
[3] = designed as: ON switch for flavin mononucleotide, no ligand
[4] = ligand present: flavin mononucleotide, designed as: ON switch for flavin mononucleotide

CUCUUGGCAGGAUAUGCUUUUUUAGACAUGAGGAUCACCCAUGUGAUGAAUAUUGGGUUCGCAGAAGGGCCUGAAU
apparent Kd [1]: 54.1 nM | apparent Kd [2]: 48.3 nM

AGAUAACACCAGAAGGACAUGAGGAUCACCCAUGUAGGAUAUGGGCAUCACUCGAGAAAGAAAAGACCAAGUGGACACAUGGUC
apparent Kd [3]: 147 nM | apparent Kd [4]: 11 nM

CGCAUCUCUUCAAUUCCUUCACAUGAGGAUCACCCAUGUAGGGAGGAUAUGCAAGCCUAUUGGCGGCAGAAGGCCCUGCAAUGG
apparent Kd [1]: 177 nM | apparent Kd [2]: 86.9 nM

ACGUAACGGUGCGCGAGUGGACGGAGAAGGCAGACAUGAGGAUCACCCAUGUGAGCCUGCUAUUCUGAGGAUAUCCGUCCGCAC
apparent Kd [1]: 38.9 nM | apparent Kd [2]: 254 nM

UGUGUGAGACAGGAUAUGCCGGAUAUAGUACUGGUAGAAGGGUCUACAUGAGGAUCACCCAUGUGGCCGGCCGG
apparent Kd [1]: 16.8 nM | apparent Kd [2]: 25 nM

GAUAGAGAGCAGGAUAUCUUAGAAAUGUAUUAUAGAGAAGGGCUCACAUGAGGAUCACCCAUGUGGUCCUAGAU
apparent Kd [1]: 16.4 nM | apparent Kd [2]: 108 nM

UGGGUGGUCCGAGGAUAUGUCACAUGAGGAUCACCCAUGUAAAACCAAGAGACAGAAGGCGGACAUAGACGCCCAAUUGCGCUC
apparent Kd [3]: 30.7 nM | apparent Kd [4]: 5.03 nM

UGUAUGGACAGAGGAUAUACGGAUAGGAUCUACUAUCUUCCUUAAAUAACAUGAGGAUCACCCAUGUAGAAGGCUGUCCAUACU
apparent Kd [1]: 19 nM | apparent Kd [2]: 74.7 nM

CACCGUUAGUGAGGAUAUCUUACAUGAGGAUCACCCAUGUAAUAAAUGAGAAUUUCGGAUGUAUUAGAGAAGGCACAAAUCGGC
apparent Kd [1]: 25.1 nM | apparent Kd [2]: 24.3 nM

GAUUAGUGAGGAUAUGGUAAAGAUAAGAUGAUGAAAGAACUCCAGAAGGCACAUGAGGAUCACCCAUGUAGUAU
apparent Kd [1]: 17.4 nM | apparent Kd [2]: 21.6 nM

UAUUUAUUAGAGAAGGUACAUACAAUUAACAACAUACAUGAGGAUCACCCAUGUUGGUGAAUAAGUAAGGAUAUUUAAUACUUU
apparent Kd [1]: 31.3 nM | apparent Kd [2]: 17.6 nM

GAGUUUACGUUUGUCACUUAGCGAGAGGAUAUGGAAAACAAGACAUGAGGAUCACCCAUGUACUAUCAGAAGGCUCGAGUACGA
apparent Kd [3]: 7.26 nM | apparent Kd [4]: 5.59 nM

AAUAACAGAGGAUAUACUAUUUUAUGUGUUUGUUGUUUUAAACAUGAGGAUCACCCAUGUAGAAGGCUGAUUAA
apparent Kd [1]: 32.7 nM | apparent Kd [2]: 38.8 nM

GUGGUCAGACAUGAGGAUCACCCAUGUGGAAUAAAUAAGGUCAAGGAUAUUCAAUAUAGGAUAUAGAAGAAGGUGAGGUUGGUG
apparent Kd [3]: 136 nM | apparent Kd [4]: 188 nM

ACGACGAAAGUCGAACGAUGUACGAGAAGGACAUGAGGAUCACCCAUGUUAUCUGUUAUAGACAUGUAGGAUAUCGUACAUCGA
apparent Kd [1]: 8.25 nM | apparent Kd [2]: 26.8 nM

UAGUGAUUGCAAGGAUAUGCUAGUUUUUAUUUGUGUUUGAUAUCUAACAUGAGGAUCACCCAUGUGCAGAAGGUGCUUGAUUUG
apparent Kd [3]: 87.8 nM | apparent Kd [4]: 107 nM

CGUAGGAUGCAGAAGGCAUGAACAUGAGGAUCACCCAUGUUAAAAGACAUGAGGAUAUGCAUCCUACGAAAAGUGCGAAAGCAC
apparent Kd [3]: 5.15 nM | apparent Kd [4]: 4.54 nM

ACGAUGUCAGGAUAUCGAUCACGGGUCUGAAGACACGUGUUUGAGAAGGGACAUGAGGAUCACCCAUGUGUCUC
apparent Kd [1]: 122 nM | apparent Kd [2]: 314 nM

GUUGUGCGAGGAUAUAUGUGAGGUUUGCCUCAACAGGUAAUACAUGAGGAUCACCCAUGUAGAAGGCGCAUGAG
apparent Kd [1]: 102 nM | apparent Kd [2]: 589 nM

GAAGGCUGGUAGAAGGAUCCUCACAUGAGGAUCACCCAUGUAACAGCGGAUAGGAUAUACCGUCUUUCACGUUGGUCUCCCUAA
apparent Kd [3]: 370 nM | apparent Kd [4]: 25.3 nM

UUGGACGUCGUAGGAUAUGUAGGAUAUUCCUACAUGAGGAUCACCCAUGUUCACAUGGAAGAAGGACAGAAGGACGAUGUCCAU
apparent Kd [3]: 502 nM | apparent Kd [4]: 5.8 nM

UACAUGAGGAUCACCCAUGUUUUGUCGUGUAUGGUAUUUAUCUAGGAUAUCAAUUGAGUUAUUUAUGAGAAGGAGAAUAUUAAU
apparent Kd [1]: 41.7 nM | apparent Kd [2]: 44 nM

UUGGACGUCGUAGGAUAUGUAAGAUAUUCCUACAUGAGGAUCACCCAUGUUGACAUGGAAGAAGGACAGAAGGACGAUGUCCAU
apparent Kd [3]: 6.47 nM | apparent Kd [4]: 4.87 nM

AUAGUGCGCGAGAAGGACGUACCACAUGAGGAUCACCCAUGUGUGGUACGUAGGAUAUUGCACAUGAGGAUCACCCAUGUGGAU
apparent Kd [3]: 19.5 nM | apparent Kd [4]: 34.6 nM

AUAUAUAUAUAGAAGGUGCCAGCGAGAGCUGCACAUGAGGAUCACCCAUGUUGUCGGUGACGACGCAAGGAUAUAUAUAUAUAU
apparent Kd [3]: 34 nM | apparent Kd [4]: 15.4 nM

GUGGUCAGACAUGAGGAUCACCCAUGUGGAAUAAAUAACGAACAGGAUAUGCAAUAUAGGAUAUAGUAGAAGGGUUGAUUGGUG
apparent Kd [3]: 104 nM | apparent Kd [4]: 138 nM

CUGUUAUAGGUCCAGAAUUACAACAUGAGGAUCACCCAUGUGCAGGAUAUCGGGUUGAUAGGCGCCGAGAAGGGUAUAGUCACG
apparent Kd [1]: 75.8 nM | apparent Kd [2]: 70.8 nM

AAAAUCAAUGCAGGAUAUACAUGAGGAUCACCCAUGUAGGUUGACCCUAAUACGGGCGAUUUGCAGUAGAAGGGCAAGAAGAAA
apparent Kd [1]: 50.7 nM | apparent Kd [2]: 63.4 nM

GUUAGCUCGUGAGGAUAUACAACACUGCUUCGGCAGUGUAUUAAGAUCACAUGAGGAUCACCCAUGUAGAAGGCACGAGCUGAU
apparent Kd [1]: 12.8 nM | apparent Kd [2]: 256 nM

AUCUUCGGAGGAUAUUCUCCGUCACACAUGAGGAUCACCCAUGUCAUUCGAAUGGGUUCGGAAGAAGGUCGAAGGU
apparent Kd [1]: 236 nM | apparent Kd [2]: 171 nM

CUCUUCUCUGAGGAUAUUUUAUGUGUGGACGUGAAAGAAGGCAGUACAUGAGGAUCACCCAUGUGUCCCUCUGU
apparent Kd [1]: 126 nM | apparent Kd [2]: 216 nM

CCGGAUACGGGUAGCCUGACAUGAGGAUCACCCAUGUAAUACGAGGAUAUGGAUCCUAAUUGGAUCCAGAAGGUGUCAGGCUAC
apparent Kd [3]: 1310 nM | apparent Kd [4]: 734 nM

CAUCUCUAUGUAGGAUAUAGGACAACAACAGCACUAGAAGGACAUGAGGAUCACCCAUGUACACUACUCGCGUCAUCGUCUCGC
apparent Kd [1]: 6.01 nM | apparent Kd [2]: 6.22 nM

CCGAUACGAGGAUAUACAUGAGGAUCACCCAUGUAGUGGACCGAGCGUCGGUGUCUCAGUAGAAGGCGUUAAGA
apparent Kd [1]: 16.2 nM | apparent Kd [2]: 17.3 nM

GGAUAGAUGAAGGGCGAACGCGCACAUGAGGAUCACCCAUGUAGAAGGCGGUCCGCAACGCGGAUCGAGGAUAUAUAGUAUACG
apparent Kd [1]: 18.4 nM | apparent Kd [2]: 16.8 nM

GGACGUCACAUGAACAUGAGGAUCACCCAUGUAACUAGACAUGAGGAUAUGGAUCCUAAUUGGAUCCAGAAGGCAUGGACGUCC
apparent Kd [3]: 199 nM | apparent Kd [4]: 32.1 nM

GUGUACAGAGGAUAUAUAUGAGCAUGGAAACAUGCAAGAUCACAUGAGGAUCACCCAUGUAGAAGGCUGUACAC
apparent Kd [1]: 88.4 nM | apparent Kd [2]: 541 nM

AGGCCGCUACGCCGGCUUCACGCACAGGAUAUGCAGUUACAUGAGGAUCACCCAUGUGGCCAUGUGCAGAAGGGUGGUUCGUUA
apparent Kd [3]: 109 nM | apparent Kd [4]: 24.5 nM

AAAGGUUGAGGAUAUGCGUGGAAAAAGUGUAUUCAAAAAAAACAUGAGGAUCACCCAUGUAGAAGGCGACCAAA
apparent Kd [1]: 93.6 nM | apparent Kd [2]: 245 nM

GCGUUAAAGAUCCAUUUUUACAACAUGAGGAUCACCCAUGUGCAGGAUAUCGAAUGUUUUAUAUUCGAGAAGGGCAAUUUCCGC
apparent Kd [1]: 70.3 nM | apparent Kd [2]: 99.3 nM

UGUCUAUAUGAAGGAUAUCUAAGCAUAAACCGUAGAGAAGGUCAAUAGUACAUGAGGAUCACCCAUGUUAGAAUUGAAGGGUUU
apparent Kd [1]: 17.6 nM | apparent Kd [2]: 23.2 nM

GGUCGCAAGUAAGGAUAUGCAUAUGAAACAUAUGCAGAAGGUACAUGAGGAUCACCCAUGUUAAUGCAAAGCGAAUAAGCGACC
apparent Kd [1]: 15.5 nM | apparent Kd [2]: 19.6 nM

UGUGCUGAAGGAUAUGCGUAAUCUCGGUGACGAGUAGAUCUACAUGAGGAUCACCCAUGUAGAAGGUCAGUACU
apparent Kd [1]: 17.8 nM | apparent Kd [2]: 18.9 nM

GGGUGGCGUAUAGGAUAUAUGGUACAUGAGGAUCACCCAUGUACAUAUGAUGUUCAUGUUUGUGUAUAGAAGGAUACGUCGGGA
apparent Kd [3]: 9.44 nM | apparent Kd [4]: 8.86 nM

UUUAUAAAUUAGAAGGCAUGAUGAAUUACAAUAGACAUGAGGAUCACCCAUGUGUAUUCAUGUCAUGAGGAUAUAGUCAUAUAU
apparent Kd [3]: 8.91 nM | apparent Kd [4]: 6.45 nM

AGAGGACAUGAGGAUCACCCAUGUAAGGAUAUGCGGAGAGUUUGGAGAGGUCGGGUAGGCAGAAGGUACAGGAG
apparent Kd [1]: 65.1 nM | apparent Kd [2]: 91.7 nM

GGGCCCGGUGUGAGGAUAUUGGGUCUGAAAGGGCUCGAGAAGGCACAUGAGGAUCACCCAUGUAAGCCGGGCCC
apparent Kd [1]: 16.7 nM | apparent Kd [2]: 13.7 nM

UUCAUGUGAGGAUAUGCGGCAUCAGGUGGGCCUGUCGCUGAGCAGAAGGCACAUGAGGAUCACCCAUGUGCUCC
apparent Kd [1]: 16.4 nM | apparent Kd [2]: 41.6 nM

CAGCAUCAUGUAGGAUAUGCGUGGCGAAGCUAUGCAGAAGGACAUGAGGAUCACCCAUGUCUUAGCUAGCGUACUAGCUUGCUG
apparent Kd [1]: 7.5 nM | apparent Kd [2]: 21.4 nM

GUCGAGUGAGGAUAUGGUGAGUAGUGCCUGAGCGCUGCUCACCAGAAGGCACAUGAGGAUCACCCAUGUAUGUC
apparent Kd [1]: 13.7 nM | apparent Kd [2]: 20.7 nM

GUAGAGUCAGGAUAUACGAGAUCGAAAGAUCGGCGGUCUGUACAUGAGGAUCACCCAUGUAGAAGGGACUCUAC
apparent Kd [1]: 16.4 nM | apparent Kd [2]: 94.4 nM

GGAUAGGACAGAGGAUAUACGCGCUAGAGAUACUAGCAAAAUUUCCUCACAUGAGGAUCACCCAUGUAGAAGGCUGUCCUAUCG
apparent Kd [1]: 20.1 nM | apparent Kd [2]: 580 nM

UUACGUACGUAUGAGGAUAUCCAUAAUAAGACAUGAGGAUCACCCAUGUAAACAAAACAAUAAUGGGAGAAGGCAUACGUACGAA
apparent Kd [3]: 64.1 nM | apparent Kd [4]: 101 nM

AGUCUGUGGCAACUAUCCUCACAUGAGGAUCACCCAUGUAGGGAGGAUAUGCAUUUAAAGAAGUGGCAGAAGGCCCUACACGGA
apparent Kd [1]: 83.2 nM | apparent Kd [2]: 32.1 nM

UUGAUGUCAGGAUAUGCUUAAUAUAUUUUAUUAUAAUAUAUACAUGAGGAUCACCCAUGUAGAAGGGACAUUAU
apparent Kd [1]: 29.1 nM | apparent Kd [2]: 25.7 nM
